≈ marks a conversion by molar mass, not a printed value.
Key:
[1] = test system: HL-60; assay: Cytotoxicity against human HL60 cells after 3 days by MTT assay; type: functional, cell-based; settings: HL-60, 72 h
Summary of the method: (§1)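 Cells were kept in MEM with 10% fetal calf serum and kanamycin; the P-388/VCR line also received 0.5 μg/mL vincristine. Cells were seeded at 20 000 cells/mL and tested at eight concentrations, starting from 25 μg/mL in the well. After 3 days of culture, living cells were counted by MTT staining. Each experiment was run three times.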

[2] = test system: P388; assay: Cytotoxicity against mouse P388 cells after 3 days by MTT assay; type: functional, cell-based; settings: P388, 72 h; summary of the method: as §1
[3] = test system: P388; assay: Cytotoxicity against adriamycin-resistant mouse P388 cells after 3 days by MTT assay; type: functional, cell-based; settings: P388, 72 h; summary of the method: as §1
[4] = test system: P388; assay: Cytotoxicity against vincristine-resistant mouse P388 cells after 3 days by MTT assay; type: functional, cell-based; settings: P388, 72 h; summary of the method: as §1
[5] = test system: Leishmania donovani; assay: Antileishmanial activity against Leishmania donovani promastigotes after 6 to 7 hrs; type: functional, organism-based
Summary of the method: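 Promastigotes were maintained in 199 medium with 10% fetal calf serum and kanamycin. They were plated at 10 000 cells/mL and exposed to four sample concentrations, starting from 25 μg/mL in the well.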

SMILES | IC50 [1] [µg/mL] | IC50 [2] [µg/mL] | IC50 [3] [µg/mL] | IC50 [4] [µg/mL] | IC50 [5] [µg/mL]
CN[C@H]1[C@@H](OC)C[C@H](O[C@H]2CC[C@@]3(C)[C@@H](CC[C@@H]4[C@@H]3CC[C@]3(C)[C@H](C(C)=O)CC[C@]43O)C2)O[C@@H]1C | 0.01 (≈ 0.0203 µM) | 17 (≈ 34.6 µM) | 10.4 (≈ 21.2 µM) | 10.1 (≈ 20.5 µM) | 6.25 (≈ 12.7 µM)
CO[C@H]1C[C@H](O[C@H]2CC[C@@]3(C)[C@@H](CC[C@@H]4[C@@H]3CC[C@]3(C)[C@@H](C(C)=O)CC[C@]43O)C2)O[C@H](C)[C@H]1N | 2.6 (≈ 5.44 µM) | 4 (≈ 8.37 µM) | 11.5 (≈ 24.1 µM) | 3.5 (≈ 7.33 µM) | 1.56 (≈ 3.27 µM)
CC(=O)[C@H]1C[C@H](O)[C@H]2[C@@H]3CC=C4C[C@H](N)CC[C@]4(C)[C@H]3CC[C@@]21C | 1.2 (≈ 3.62 µM) | 4.1 (≈ 12.4 µM) | 3.6 (≈ 10.9 µM) | 1.4 (≈ 4.22 µM) | > 1.56
CC(=O)[C@H]1CC[C@]2(O)[C@@H]3CC[C@H]4C[C@H](N)CC[C@]4(C)[C@H]3CC[C@]12C | 10.1 (≈ 30.3 µM) | 3.6 (≈ 10.8 µM) | 8.6 (≈ 25.8 µM) | 3.4 (≈ 10.2 µM) | 6.25 (≈ 18.7 µM)
CO[C@H]1C[C@H](O[C@H]2CC[C@@]3(C)[C@@H](CC[C@@H]4[C@@H]3CC[C@]3(C)[C@H](C(C)=O)CC[C@]43O)C2)O[C@H](C)[C@H]1N | 0.21 (≈ 0.44 µM) | 10.5 (≈ 22 µM) | 13.5 (≈ 28.3 µM) | 10.2 (≈ 21.4 µM) | 6.25 (≈ 13.1 µM)
CN[C@H]1[C@@H](OC)C[C@H](O[C@H]2CC[C@@]3(C)[C@@H](CC[C@@H]4[C@@H]3CC[C@]3(C)[C@@H](C(C)=O)CC[C@]43O)C2)O[C@@H]1C [HOLACURTINE] | 0.86 (≈ 1.75 µM) | 4.2 (≈ 8.54 µM) | 3.4 (≈ 6.91 µM) | 2.8 (≈ 5.69 µM) | 1.56 (≈ 3.17 µM)
CO[C@H]1C[C@H](O[C@H]2CC[C@@]3(C)C(=CC[C@@H]4[C@@H]3CC[C@]3(C)[C@@H](C(C)=O)C[C@H](O)[C@]43O)C2)O[C@H](C)[C@H]1N [HOLACURTINOL] | 2.6 (≈ 5.29 µM) | 16 (≈ 32.5 µM) | 10.4 (≈ 21.2 µM) | 10 (≈ 20.3 µM) | 6.25 (≈ 12.7 µM)
CC(=O)[C@H]1CC[C@H]2[C@@H]3CC=C4C[C@H](N)CC[C@]4(C)[C@H]3CC[C@]12C [HOLAMINE] | 0.2 (≈ 0.634 µM) | 0.91 (≈ 2.88 µM) | 0.85 (≈ 2.69 µM) | 0.83 (≈ 2.63 µM) | 0.39 (≈ 1.24 µM)
